The results in this text go back to ChEMBL document CHEMBL5247621, “From dopamine 4 to sigma 1: Synthesis, SAR and biological characterization of a piperidine scaffold of σ1 modulators” (Eur J Med Chem, 2022).

pKi: −log10 of the molar value.

A short description of data set [1]: Ratio of total drug concentration in mouse brain to plasma at 5 mg/kg, ip measured after 5 hrs. In kind it is ADME, organism-based. In outline:
(§1)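 Mice received 5 mg/kg IP in 10% DMSO/10% Cremophor EL/30% PEG400/50% water. Kp is total brain concentration divided by total plasma concentration, taken at 1 h and 5 h post-dose.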

The nature of data set [2]: AUC(infinity) in mouse plasma at 5 mg/kg, ip measured after 24 hrs. In kind it is ADME, organism-based. The arrangement: dose 5 mg/kg, time 24 hrs, route ip. The settings on record: in vivo. In outline:
(§2)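 Discrete mouse study, single intraperitoneal dose of 5 mg/kg in 10% DMSO/10% Cremophor EL/30% PEG400/50% water. Plasma and brain concentrations followed over 24 h. Parameters estimated by non-compartmental analysis.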

A short description of data set [3]: Ratio of free drug concentration in mouse brain to plasma at 5 mg/kg, ip measured after 1 hr. Type of data set: ADME, organism-based. The method, boiled down:
(§3)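 Mice received 5 mg/kg IP in 10% DMSO/10% Cremophor EL/30% PEG400/50% water. Kp,uu is free brain over free plasma concentration at 1 h and 5 h. Free levels are corrected with unbound fractions measured in mouse plasma protein binding and in mouse brain homogenate binding.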

In data set [4] the target is T1, Sigma non-opioid intracellular receptor 1 (Homo sapiens, UniProt Q99720). Description: Displacement of [3H] Pentazocine from sigma 1 receptor in HEK293 cell membrane. The settings on record: read-out: Ki. Type of data set: cell membranes.
The nature of data set [5]: Half life in mouse brain at 5 mg/kg, ip measured after 24 hrs. Type of data set: ADME, organism-based. The note with it: in vivo. In outline:
as §2

The nature of data set [6]: AUC(infinity) in mouse brain at 5 mg/kg, ip measured after 24 hrs. Type of data set: ADME, organism-based. The arrangement: dose 5 mg/kg, time 24 hrs, route ip. The method, boiled down:
as §2

The target of data set [7] is T1, Sigma non-opioid intracellular receptor 1. Description: Binding affinity to sigma 1 receptor in human Jurkat cells. In kind it is cell-based.
Data set [8] can be described thus: Cmax in mouse brain at 5 mg/kg, ip measured after 24 hrs. In kind it is ADME, organism-based. Also noted: time 24 hrs, dose 5 mg/kg, route ip. In outline: as §2
The nature of data set [9]: Tmax in mouse plasma at 5 mg/kg, ip measured after 24 hrs. Type of data set: ADME, organism-based. The settings on record: in vivo. In outline: as §2
Data set [10] can be described thus: Ratio of total drug concentration in mouse brain to plasma at 5 mg/kg, ip measured after 1 hr. Type of data set: ADME, organism-based. In outline: as §1
The target in data set [11] is T2, D(4) dopamine receptor (Homo sapiens, UniProt P21917).
T2 sequence (P21917 whole entry): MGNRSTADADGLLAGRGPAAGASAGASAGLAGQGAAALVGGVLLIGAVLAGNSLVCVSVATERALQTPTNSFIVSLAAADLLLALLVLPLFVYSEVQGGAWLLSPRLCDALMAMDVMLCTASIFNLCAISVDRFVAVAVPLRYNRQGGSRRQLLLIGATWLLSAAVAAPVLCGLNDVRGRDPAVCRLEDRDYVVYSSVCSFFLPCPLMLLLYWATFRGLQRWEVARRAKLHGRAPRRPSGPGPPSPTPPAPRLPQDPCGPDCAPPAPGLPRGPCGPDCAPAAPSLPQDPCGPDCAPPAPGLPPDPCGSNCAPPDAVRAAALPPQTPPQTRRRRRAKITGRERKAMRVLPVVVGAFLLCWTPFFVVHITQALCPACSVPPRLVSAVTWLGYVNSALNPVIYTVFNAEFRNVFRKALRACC
Briefly: Displacement of [3H]N-methylspiperone from D4 receptor in HEK293 cell membrane. The settings on record: read-out: Ki. In kind it is cell membranes. (In general: Displacement assays read how much labelled ligand stays bound in the presence of the test substance.)

A short description of data set [12]: Mean residence time in mouse brain at 5 mg/kg, ip measured after 24 hrs. In kind it is ADME, organism-based. The note with it: in vivo. The method, boiled down: as §2
In data set [13] the target is Sigma intracellular receptor 2 (Homo sapiens, UniProt Q5BJF2). Description: Displacement of [3H]DTG from sigma-2 receptor in HEK293 cell membrane assessed as inhibition constant. Type of data set: cell membranes. In outline:
(§4)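 Competitive radioligand binding in membranes harvested from HEK293 cells, with one radioligand per target: [3H]N-methylspiperone for D2, D3 and D4; [3H]SCH23390 for D1 and D5; [3H]pentazocine for σ1; [3H]DTG for σ2. Ki derived from inhibition of binding, each run in triplicate.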

Data set [14] in a line: Ratio of free drug concentration in mouse brain to plasma at 5 mg/kg, ip measured after 5 hrs. The note with it: read-out: K(p,uu,brain). Type of data set: ADME, organism-based. In outline: as §3
A short description of data set [15]: Mean residence time in mouse plasma at 5 mg/kg, ip measured after 24 hrs. In kind it is ADME, organism-based. The settings on record: in vivo. In outline: as §2
A short description of data set [16]: Cmax in mouse plasma at 5 mg/kg, ip measured after 24 hrs. Also noted: dose 5 mg/kg, time 24 hrs, route ip. Type of data set: ADME, organism-based. The settings on record: in vivo. In outline: as §2
Data set [17] in a line: Tmax in mouse brain at 5 mg/kg, ip measured after 24 hrs. Type of data set: ADME, organism-based. The note with it: in vivo. In outline:
as §2

Data set [18] deals with D(1A) dopamine receptor (Homo sapiens, UniProt P21728). Description: Displacement of [3H]SCH23390 from D1 receptor in HEK293 cell membrane assessed as inhibition constant. Type of data set: cell membranes. The method, boiled down:
as §4

The nature of data set [19]: Half life in mouse plasma at 5 mg/kg, ip measured after 24 hrs. In kind it is ADME, organism-based. The note with it: in vivo. The method, boiled down:
as §2

T1 sequence (Q99720 whole entry): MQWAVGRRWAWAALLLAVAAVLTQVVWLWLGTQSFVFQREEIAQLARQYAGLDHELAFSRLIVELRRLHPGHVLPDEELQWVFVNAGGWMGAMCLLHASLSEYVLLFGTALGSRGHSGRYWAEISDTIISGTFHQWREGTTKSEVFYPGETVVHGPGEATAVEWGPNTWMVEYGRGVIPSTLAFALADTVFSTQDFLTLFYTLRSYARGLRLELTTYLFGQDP
Sigma intracellular receptor 2, sequence (Q5BJF2 whole entry): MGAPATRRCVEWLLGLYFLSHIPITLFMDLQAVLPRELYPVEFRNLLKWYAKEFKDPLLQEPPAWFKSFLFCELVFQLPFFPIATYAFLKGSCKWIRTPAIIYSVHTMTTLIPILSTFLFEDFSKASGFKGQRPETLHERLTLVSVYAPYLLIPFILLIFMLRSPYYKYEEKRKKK
D(1A) dopamine receptor, sequence (P21728 whole entry): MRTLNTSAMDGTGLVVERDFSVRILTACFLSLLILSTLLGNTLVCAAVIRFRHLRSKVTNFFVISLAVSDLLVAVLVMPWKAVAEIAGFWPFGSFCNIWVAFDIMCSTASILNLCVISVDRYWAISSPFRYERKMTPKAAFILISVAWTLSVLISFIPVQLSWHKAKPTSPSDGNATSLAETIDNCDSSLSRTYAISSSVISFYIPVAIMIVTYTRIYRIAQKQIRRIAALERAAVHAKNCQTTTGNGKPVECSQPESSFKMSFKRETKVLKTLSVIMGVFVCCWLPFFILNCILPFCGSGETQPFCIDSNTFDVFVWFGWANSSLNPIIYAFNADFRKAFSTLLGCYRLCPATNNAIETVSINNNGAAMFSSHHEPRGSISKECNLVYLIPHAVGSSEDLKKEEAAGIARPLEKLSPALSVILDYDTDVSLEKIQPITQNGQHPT

On to `Fc1cc(COC2CCN(Cc3ccc4[nH]cnc4c3)CC2)ccc1Cl`, for which the Kp (commonly the ratio of the level in a tissue or fluid to that in plasma or blood) at 5 h in data set [1] was 2.4. Besides, in data set [2], the area under the curve (AUC) (commonly the area under the concentration-time curve, a measure of exposure) is 2225 ng·h/mL. Moreover, the “K(p,uu,brain)” value in data set [3] was found to be 2.43. In addition, the pKi – broadly, −log10 of the Ki, conventionally taken in molar units – in data set [4] is 8.51; in data set [7], 8.41; in data set [11], 5.94; in [13], 7.15; in data set [18], less than 5.00. Further, the t1/2 in data set [5] worked out at 6.88 h; in data set [19] it was 3.68 h. Moreover, the AUC(0-inf) (as a rule, total exposure, with the tail of the curve extrapolated) in data set [6] was found to be 13900 ng·h/mL. Besides, the results for the Cmax in data set [8] and in [16] were 1890 ng/mL and 401 ng/mL, respectively. In addition, the Tmax – broadly, the time from dosing to the highest level – in data set [9] was 0.67 h; in data set [17] it was 1.67 h. For the same molecule, in data set [10], the Kp came out at 4.94. Besides, the MRT – broadly, the average time that molecules of a dose stay in the body – in data set [12] amounted to 8.3 h; in data set [15], 4.54 h. In addition, the Kp uu at 5 h in [14] amounted to 4.88.
